What was measured:
Canis familiaris [1] = test: effect on the time to occlusion(TO) in the dog electrolytic injury model at the 2.5 ug/kg/min to the artery; type: functional, Canis lupus familiaris
How it was run: (§1)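 Anesthetized dogs received electrolytic injury to the endothelium as the thrombotic stimulus in the femoral artery and a vein. Agent was infused continuously at 0 (control), 1.25, 2.5, 5 or 10 μg/kg/min. Time to occlusion was recorded up to a maximum of 240 min. n = 12 control, 4 at 1.25, and 5 at each other dose; mean ± SEM.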

Coagulation factor X [2] = biological target: T1, Coagulation factor X (Homo sapiens, UniProt P00742); test: In vitro inhibition of coagulation factor Xa.
How it was run: (§2)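 Enzyme was preincubated 1 h at room temperature with inhibitor across 14 concentrations (1 nM–100 μM final). A405 was read kinetically over 10 min at 37 °C. Percent inhibition came from the linear progress-curve slopes, typically in duplicate.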

Oryctolagus cuniculus [3] = test: effect on the time to occlusion in the rabbit Veno-venous Shunt model by administering through intravenous (IV) bolus (90 ug/kg) + infusion (3 ug/kg/min); type: functional
How it was run: (§3)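 Rabbit veno-venous shunt containing cotton threads. Test agent was given as an iv bolus plus continuous infusion at the stated dose. The endpoint was time to occlusion of the shunt vessel, observed over a 2-h window. Incidence of occlusion per group was recorded. n = 5 per dose group, mean ± SE.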

Homo sapiens [4] = organism: Homo sapiens; test: In Vitro evaluation for the concentration for 2 fold prolongation of Prolonged activated partial thromboplastin Time (aPTT) assay in human; type: functional
How it was run: (§4)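 Clotting assays (PT or aPTT) used pooled plasma from the named species with added inhibitor. The value is the concentration giving a 2-fold prolongation of clotting time. Determinations were done in duplicate.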

Canis lupus familiaris [5] = organism: Canis lupus familiaris; test: In Vitro evaluation for the concentration for 2 fold prolongation of Prothrombin Time (PT) assay in dog
Canis familiaris [6] = test: effect on the time to occlusion(TO) in the dog electrolytic injury model at the 1.25 ug/kg/min to the artery; type: functional, Canis lupus familiaris; how it was run: as §1
Canis familiaris [7] = test: effect on the time to occlusion(TO) in the dog electrolytic injury model at the 2.5 ug/kg/min to the vein; type: functional, Canis lupus familiaris; how it was run: as §1
Canis familiaris [8] = test: effect on the time to occlusion(TO) in the dog electrolytic injury model at the 10 ug/kg/min to the vein; type: functional, Canis lupus familiaris; how it was run: as §1
Canis familiaris [9] = test: effect on the time to occlusion(TO) in the dog electrolytic injury model at the 1.25 ug/kg/min to the vein; type: functional, Canis lupus familiaris; how it was run: as §1
Oryctolagus cuniculus [10] = organism: Oryctolagus cuniculus; test: In Vitro evaluation for the concentration for 2 fold prolongation of Prolonged activated partial thromboplastin Time (aPTT) assay in rabbit; type: functional; how it was run: as §4
Canis familiaris [11] = test: effect on the time to occlusion(TO) in the dog electrolytic injury model at the 5 ug/kg/min to the artery; type: functional, Canis lupus familiaris; how it was run: as §1
Canis familiaris [12] = test: effect on the time to occlusion(TO) in the dog electrolytic injury model at the 10 ug/kg/min to the artery; type: functional, Canis lupus familiaris; how it was run: as §1
Canis familiaris [13] = test: effect on the time to occlusion(TO) in the dog electrolytic injury model at the 0 ug/kg/min to the artery; type: functional, Canis lupus familiaris; how it was run: as §1
Canis familiaris [14] = test: effect on the time to occlusion(TO) in the dog electrolytic injury model at the 5 ug/kg/min to the vein; type: functional, Canis lupus familiaris; how it was run: as §1
Plasminogen = Plasminogen (Homo sapiens, UniProt P00747); test: Compound was tested for in vitro inhibitory activity against plasmin; how it was run: as §2
Canis familiaris [15] = test: effect on the time to occlusion(TO) in the dog electrolytic injury model at the 0 ug/kg/min to the vein; type: functional, Canis lupus familiaris; how it was run: as §1
Oryctolagus cuniculus [16] = test: effect on the time to occlusion in the rabbit Veno-venous Shunt model by administering through intravenous (IV) bolus (60 ug/kg) + infusion (2 ug/kg/min); type: functional; how it was run: as §3
[17] = biological target: Vitamin K-dependent protein C (Homo sapiens, UniProt P04070); test: Compound was tested for in vitro inhibitory activity against activated protein C
[18] = Compound was tested for in vitro inhibitory activity against Chymotrypsinogen at 100 uM
Oryctolagus cuniculus [19] = test: effect on the time to occlusion in the rabbit Veno-venous Shunt model by administering through intravenous (IV) bolus (30 ug/kg) + infusion (1 ug/kg/min); type: functional; how it was run: as §3
Homo sapiens [20] = organism: Homo sapiens; test: In Vitro evaluation for the concentration for 2 fold prolongation of Prothrombin Time (PT) assay in human
Canis lupus familiaris [21] = organism: Canis lupus familiaris; test: In Vitro evaluation for the concentration for 2 fold prolongation of Prolonged activated partial thromboplastin Time (aPTT) assay in dog
Oryctolagus cuniculus [22] = organism: Oryctolagus cuniculus; test: In Vitro evaluation for the concentration for 2 fold prolongation of Prothrombin Time (PT) assay in rabbit; type: functional; how it was run: as §4
[23] = biological target: T2, Coagulation factor VII (Homo sapiens) (UniProt P08709); test: Compound was tested for in vitro inhibitory activity against coagulation factor VII at 100 uM
T2 sequence (whole entry): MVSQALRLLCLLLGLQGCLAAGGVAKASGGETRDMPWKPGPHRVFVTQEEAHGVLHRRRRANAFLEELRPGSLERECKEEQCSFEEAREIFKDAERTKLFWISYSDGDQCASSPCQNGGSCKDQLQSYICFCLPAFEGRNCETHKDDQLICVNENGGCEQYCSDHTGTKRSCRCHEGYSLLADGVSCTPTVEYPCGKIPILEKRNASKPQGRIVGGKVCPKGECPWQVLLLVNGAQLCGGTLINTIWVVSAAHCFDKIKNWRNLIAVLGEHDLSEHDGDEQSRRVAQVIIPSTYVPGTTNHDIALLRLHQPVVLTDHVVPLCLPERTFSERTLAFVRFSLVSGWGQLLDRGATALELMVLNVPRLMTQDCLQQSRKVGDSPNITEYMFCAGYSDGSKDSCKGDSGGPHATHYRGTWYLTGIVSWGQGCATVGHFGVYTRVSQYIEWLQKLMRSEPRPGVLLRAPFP

Coagulation factor X [24] = biological target: T1, Coagulation factor X; test: Compound was tested for in vitro inhibitory activity against Prothrombinase

T1 sequence (P00742 41-179 limits assumed): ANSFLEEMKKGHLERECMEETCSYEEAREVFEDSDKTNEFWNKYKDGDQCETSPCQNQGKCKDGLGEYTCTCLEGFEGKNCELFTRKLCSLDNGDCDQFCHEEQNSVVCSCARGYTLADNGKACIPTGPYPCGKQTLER
T1 sequence (P00742 235-488 limits assumed): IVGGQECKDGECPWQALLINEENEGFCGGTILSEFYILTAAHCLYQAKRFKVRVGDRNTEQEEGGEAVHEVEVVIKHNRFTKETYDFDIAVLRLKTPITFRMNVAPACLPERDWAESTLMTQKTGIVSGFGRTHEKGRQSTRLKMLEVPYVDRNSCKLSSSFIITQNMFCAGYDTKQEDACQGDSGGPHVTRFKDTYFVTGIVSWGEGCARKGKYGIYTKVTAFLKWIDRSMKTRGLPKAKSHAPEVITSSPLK
Sequence of Vitamin K-dependent protein C (P04070 43-197 limits assumed): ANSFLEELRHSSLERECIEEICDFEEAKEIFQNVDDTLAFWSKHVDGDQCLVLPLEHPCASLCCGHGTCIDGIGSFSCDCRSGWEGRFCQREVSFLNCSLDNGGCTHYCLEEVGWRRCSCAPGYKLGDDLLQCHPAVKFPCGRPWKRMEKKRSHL
Sequence of Vitamin K-dependent protein C (P04070 212-461 limits assumed): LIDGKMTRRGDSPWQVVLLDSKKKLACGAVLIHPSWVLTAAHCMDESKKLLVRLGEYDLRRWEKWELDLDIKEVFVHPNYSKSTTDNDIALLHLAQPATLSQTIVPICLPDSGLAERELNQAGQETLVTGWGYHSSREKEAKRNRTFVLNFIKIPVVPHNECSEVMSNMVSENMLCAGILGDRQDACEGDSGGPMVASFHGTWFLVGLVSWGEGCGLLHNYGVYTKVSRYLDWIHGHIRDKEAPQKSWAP
Sequence of Plasminogen (P00747 97-580 limits assumed): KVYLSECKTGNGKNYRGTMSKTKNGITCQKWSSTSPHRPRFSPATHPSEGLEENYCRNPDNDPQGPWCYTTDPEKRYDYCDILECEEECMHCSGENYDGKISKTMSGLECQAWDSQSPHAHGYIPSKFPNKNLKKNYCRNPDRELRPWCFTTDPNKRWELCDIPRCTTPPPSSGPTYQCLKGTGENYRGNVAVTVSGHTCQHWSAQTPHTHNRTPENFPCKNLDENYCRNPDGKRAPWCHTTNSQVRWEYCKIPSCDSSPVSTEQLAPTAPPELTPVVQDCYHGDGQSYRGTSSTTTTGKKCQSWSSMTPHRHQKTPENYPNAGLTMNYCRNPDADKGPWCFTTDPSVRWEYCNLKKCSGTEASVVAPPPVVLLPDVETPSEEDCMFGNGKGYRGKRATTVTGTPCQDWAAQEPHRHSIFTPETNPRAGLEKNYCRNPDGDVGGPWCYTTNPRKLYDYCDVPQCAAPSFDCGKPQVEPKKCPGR
Sequence of Plasminogen (P00747 581-810 limits assumed): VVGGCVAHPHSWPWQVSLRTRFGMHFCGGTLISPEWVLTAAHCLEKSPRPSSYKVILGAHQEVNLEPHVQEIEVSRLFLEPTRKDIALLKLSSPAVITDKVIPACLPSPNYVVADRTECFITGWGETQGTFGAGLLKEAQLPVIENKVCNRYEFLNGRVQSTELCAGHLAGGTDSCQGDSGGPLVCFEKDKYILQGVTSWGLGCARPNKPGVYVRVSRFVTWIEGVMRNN

## CC1CCCC(C)N1CCCCCN1C(=O)C(c2cccc(C(=N)N)c2)Oc2ccccc21 (stereo not given)
Canis familiaris [1]
  TO: 167 min
Coagulation factor X [2]
  IC50: 0.003 µM
Oryctolagus cuniculus [3]
  TO: 98 min
Homo sapiens [4]
  Concentration: 0.34 µM
Canis lupus familiaris [5]
  Concentration: 0.57 µM
Canis familiaris [6]
  TO: 148 min
Canis familiaris [7]
  TO: 144 min
Canis familiaris [8]
  TO: 240 min
Canis familiaris [9]
  TO: 125 min
Oryctolagus cuniculus [10]
  Concentration: 0.15 µM
Canis familiaris [11]
  TO: 240 min
Canis familiaris [12]
  TO: 240 min
Canis familiaris [13]
  TO: 87 min
Canis familiaris [14]
  TO: 220 min
Plasminogen
  IC50: 8.4 µM
Canis familiaris [15]
  TO: 120 min
Oryctolagus cuniculus [16]
  TO: 37 min
[17]
  IC50: 23 µM
[18]
  inhibition: 24%
Oryctolagus cuniculus [19]
  TO: 27 min
Homo sapiens [20]
  Concentration: 0.17 µM
Canis lupus familiaris [21]
  Concentration: 0.19 µM
Oryctolagus cuniculus [22]
  Concentration: 0.33 µM
[23]
  inhibition: 32%
Coagulation factor X [24]
  IC50: 0.004 µM

— ChEMBL document CHEMBL1133480, “Rational design, synthesis, and biological activity of benzoxazinones as novel factor Xa inhibitors” (J Med Chem, 2000)
